Conditions in all cases: stereoisomer not certain
For assay [1], the target named is T1, UniProt A2ATE5.
T1 sequence (whole entry): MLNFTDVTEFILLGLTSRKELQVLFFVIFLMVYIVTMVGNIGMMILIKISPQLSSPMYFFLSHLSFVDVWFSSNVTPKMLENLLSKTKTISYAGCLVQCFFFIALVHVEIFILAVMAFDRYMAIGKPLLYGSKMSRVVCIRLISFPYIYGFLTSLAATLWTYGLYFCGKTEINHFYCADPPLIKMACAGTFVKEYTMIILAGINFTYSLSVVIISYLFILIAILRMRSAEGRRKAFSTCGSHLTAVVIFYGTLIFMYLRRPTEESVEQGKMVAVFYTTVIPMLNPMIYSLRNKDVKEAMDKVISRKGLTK
Put shortly:
(§1)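 Values were gathered from published papers (main text and supplementary material), with extra details requested from the original authors when needed, and checked for typos and inconsistencies. Each receptor–molecule pair is called responsive (active) if the original authors judged the measured signal statistically different from baseline, and non-responsive (inactive) otherwise. Assay methods varied by source, often transient mammalian cell-line luciferase assays. Recorded details include cell line, G-protein, co-transfected protein and tags.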

Assay [2] has as its target T2, UniProt A2AVB0.
T2 sequence (whole entry): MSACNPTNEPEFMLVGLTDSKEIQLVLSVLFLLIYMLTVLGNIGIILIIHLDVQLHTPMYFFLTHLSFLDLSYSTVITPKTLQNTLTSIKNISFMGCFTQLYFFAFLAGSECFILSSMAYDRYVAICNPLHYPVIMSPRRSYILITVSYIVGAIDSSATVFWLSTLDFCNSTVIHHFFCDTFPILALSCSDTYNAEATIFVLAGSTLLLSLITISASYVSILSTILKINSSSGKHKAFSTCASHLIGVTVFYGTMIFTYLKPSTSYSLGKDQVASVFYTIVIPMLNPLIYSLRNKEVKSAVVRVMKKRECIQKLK
In a few lines: as §1

In assay [3] the target is T3, UniProt A2AVB5.
T3 sequence (whole entry): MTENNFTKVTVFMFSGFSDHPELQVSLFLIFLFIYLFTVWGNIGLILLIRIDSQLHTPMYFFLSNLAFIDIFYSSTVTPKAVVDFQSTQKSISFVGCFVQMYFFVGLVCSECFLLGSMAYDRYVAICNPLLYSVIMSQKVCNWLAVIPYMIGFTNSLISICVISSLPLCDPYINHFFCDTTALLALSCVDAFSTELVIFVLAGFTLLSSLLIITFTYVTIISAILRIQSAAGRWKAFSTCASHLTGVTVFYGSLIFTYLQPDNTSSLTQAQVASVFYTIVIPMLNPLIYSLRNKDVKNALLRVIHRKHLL
Put shortly:
as §1

Assay [4] deals with T4, UniProt B2RVX8.
T4 sequence (whole entry): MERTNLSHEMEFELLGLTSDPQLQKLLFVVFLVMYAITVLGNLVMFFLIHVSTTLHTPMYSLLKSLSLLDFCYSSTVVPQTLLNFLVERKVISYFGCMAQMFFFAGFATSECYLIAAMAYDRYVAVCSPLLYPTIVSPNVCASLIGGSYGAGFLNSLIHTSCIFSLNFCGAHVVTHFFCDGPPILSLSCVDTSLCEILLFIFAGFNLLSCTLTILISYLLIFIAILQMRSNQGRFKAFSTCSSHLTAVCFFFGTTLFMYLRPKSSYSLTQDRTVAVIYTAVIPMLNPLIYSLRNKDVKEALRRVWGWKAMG
In a few lines:
as §1

Assay [5] addresses T5, UniProt E9PVX1.
T5 sequence (whole entry): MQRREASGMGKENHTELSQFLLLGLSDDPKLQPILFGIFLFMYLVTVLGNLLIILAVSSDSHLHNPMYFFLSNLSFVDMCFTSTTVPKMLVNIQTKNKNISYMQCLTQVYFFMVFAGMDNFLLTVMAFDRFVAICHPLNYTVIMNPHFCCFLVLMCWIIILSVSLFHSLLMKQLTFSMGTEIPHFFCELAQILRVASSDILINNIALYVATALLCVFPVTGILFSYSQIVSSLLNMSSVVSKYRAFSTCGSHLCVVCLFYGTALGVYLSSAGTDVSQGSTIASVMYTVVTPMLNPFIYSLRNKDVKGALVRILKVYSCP
In a few lines: as §1

The target of assay [6] is T6, UniProt E9PZ66.
T6 sequence (whole entry): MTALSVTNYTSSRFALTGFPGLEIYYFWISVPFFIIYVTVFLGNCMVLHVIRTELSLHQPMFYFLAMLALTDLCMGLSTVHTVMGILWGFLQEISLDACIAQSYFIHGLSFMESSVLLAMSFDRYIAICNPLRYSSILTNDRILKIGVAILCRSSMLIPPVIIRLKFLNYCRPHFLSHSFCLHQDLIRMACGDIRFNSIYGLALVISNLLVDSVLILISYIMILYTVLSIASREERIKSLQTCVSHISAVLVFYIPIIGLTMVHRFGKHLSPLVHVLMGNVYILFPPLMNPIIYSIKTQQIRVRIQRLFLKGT
In a few lines:
as §1

The target in assay [7] is T7, UniProt E9Q4X7.
T7 sequence (whole entry): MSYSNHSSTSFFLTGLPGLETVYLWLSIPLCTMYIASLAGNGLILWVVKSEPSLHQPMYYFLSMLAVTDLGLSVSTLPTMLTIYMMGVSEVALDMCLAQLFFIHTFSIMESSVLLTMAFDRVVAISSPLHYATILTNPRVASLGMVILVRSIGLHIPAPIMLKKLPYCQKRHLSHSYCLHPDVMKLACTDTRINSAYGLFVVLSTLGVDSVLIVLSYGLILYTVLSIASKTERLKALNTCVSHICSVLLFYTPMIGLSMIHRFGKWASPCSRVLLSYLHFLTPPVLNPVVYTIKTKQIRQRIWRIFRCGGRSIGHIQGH
In a few lines:
as §1

Assay [8] deals with T8, UniProt E9Q546.
T8 sequence (whole entry): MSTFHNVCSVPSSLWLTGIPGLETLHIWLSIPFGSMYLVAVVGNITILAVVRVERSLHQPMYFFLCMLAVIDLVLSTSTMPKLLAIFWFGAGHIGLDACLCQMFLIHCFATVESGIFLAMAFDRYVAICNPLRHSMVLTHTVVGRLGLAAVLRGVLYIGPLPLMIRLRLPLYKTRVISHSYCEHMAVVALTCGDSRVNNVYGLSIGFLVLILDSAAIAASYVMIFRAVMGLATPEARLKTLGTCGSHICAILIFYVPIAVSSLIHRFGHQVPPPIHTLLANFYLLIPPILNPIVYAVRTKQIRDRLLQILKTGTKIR
Put shortly:
as §1

The target in assay [9] is T9, UniProt E9Q6Z7.
T9 sequence (whole entry): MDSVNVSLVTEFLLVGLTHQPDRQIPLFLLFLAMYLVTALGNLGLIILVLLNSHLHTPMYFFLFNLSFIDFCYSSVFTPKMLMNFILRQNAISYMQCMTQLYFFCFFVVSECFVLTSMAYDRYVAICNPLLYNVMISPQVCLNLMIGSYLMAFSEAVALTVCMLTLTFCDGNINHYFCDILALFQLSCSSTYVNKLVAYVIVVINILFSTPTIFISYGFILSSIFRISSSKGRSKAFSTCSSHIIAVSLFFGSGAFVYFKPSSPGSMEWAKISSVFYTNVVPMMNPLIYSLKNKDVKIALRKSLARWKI
Put shortly:
as §1

The target in assay [10] is T10, UniProt K7N609.
T10 sequence (whole entry): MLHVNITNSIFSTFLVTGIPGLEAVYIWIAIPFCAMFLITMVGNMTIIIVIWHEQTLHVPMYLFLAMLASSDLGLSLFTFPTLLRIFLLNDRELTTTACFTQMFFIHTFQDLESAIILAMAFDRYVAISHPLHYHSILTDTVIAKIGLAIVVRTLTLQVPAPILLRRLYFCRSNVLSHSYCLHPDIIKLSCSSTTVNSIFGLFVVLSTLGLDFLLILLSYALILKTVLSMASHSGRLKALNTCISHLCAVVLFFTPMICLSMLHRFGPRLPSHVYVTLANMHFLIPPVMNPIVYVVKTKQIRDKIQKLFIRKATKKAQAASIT
In a few lines:
as §1

Assay [11] concerns the target T11, UniProt E9PX47.
T11 sequence (whole entry): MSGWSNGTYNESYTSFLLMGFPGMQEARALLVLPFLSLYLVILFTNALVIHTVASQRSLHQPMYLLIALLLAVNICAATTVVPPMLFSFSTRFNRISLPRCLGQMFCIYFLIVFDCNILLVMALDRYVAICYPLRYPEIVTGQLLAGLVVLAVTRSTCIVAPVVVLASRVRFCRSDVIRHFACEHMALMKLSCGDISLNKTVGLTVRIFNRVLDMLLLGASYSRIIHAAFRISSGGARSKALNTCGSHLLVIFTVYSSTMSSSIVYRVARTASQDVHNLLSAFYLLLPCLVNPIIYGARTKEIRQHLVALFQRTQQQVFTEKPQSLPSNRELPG
Put shortly:
as §1

Assay [12] addresses T12, UniProt E9PXN3.
T12 sequence (whole entry): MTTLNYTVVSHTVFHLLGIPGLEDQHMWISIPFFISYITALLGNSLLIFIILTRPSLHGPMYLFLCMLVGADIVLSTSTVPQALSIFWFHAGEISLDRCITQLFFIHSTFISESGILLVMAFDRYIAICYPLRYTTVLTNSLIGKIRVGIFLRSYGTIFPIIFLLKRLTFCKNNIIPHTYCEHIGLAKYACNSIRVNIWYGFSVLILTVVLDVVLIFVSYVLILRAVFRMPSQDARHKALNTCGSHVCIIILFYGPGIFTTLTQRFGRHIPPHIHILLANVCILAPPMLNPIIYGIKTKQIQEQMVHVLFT
Put shortly:
as §1

Consider `CCCCCCCCCCO`, for which the “odorant receptor agonist call” value in assay [1], in assay [2], in assay [3], in [4], in assay [5] and in assay [6] was “inactive” each time. The “odorant receptor agonist call” value in [7], in assay [8], in assay [9] and in assay [10] was “inactive” throughout.
With `CCCCCCCCCC(=O)[O-].[H+]`, the “odorant receptor agonist call” value in assay [1], in assay [2], in assay [3], in [4], in [5] and in assay [11] was “inactive” each time. Also, the “odorant receptor agonist call” value in assay [6], in assay [7], in [9] and in assay [10] was “inactive” throughout. Moreover, the “odorant receptor agonist call” value in assay [8] is “active”.
Take `CCCCCC=O`: the “odorant receptor agonist call” value in assay [1], in [2], in assay [3], in assay [4], in [5] and in assay [6] was “inactive” each time. Further, the “odorant receptor agonist call” value in assay [7], in [8], in assay [9] and in assay [10] was “inactive” in each case.
In the case of `CCCCC(=O)O`, the “odorant receptor agonist call” value in assay [1], in assay [2], in [3], in assay [4], in assay [5] and in assay [11] was “inactive” throughout. Moreover, the “odorant receptor agonist call” value in assay [12], in [7], in [8], in assay [9] and in [10] was “inactive” in each case. In assay [6], the “odorant receptor agonist call” value is “active”.
`C=CCOC(=O)CCCCCC`: the “odorant receptor agonist call” value in [1], in assay [2], in [3], in assay [4], in [5] and in assay [6] was “inactive” each time. Further, the “odorant receptor agonist call” value in assay [7], in assay [8], in assay [9] and in assay [10] was “inactive” throughout.
With `O=C1Cc2ccccc2O1`, the “odorant receptor agonist call” value in assay [1], in assay [2], in assay [3], in assay [4], in assay [5] and in assay [6] was “inactive” in each case. Moreover, the “odorant receptor agonist call” value in [7], in assay [8], in [9] and in assay [10] was “inactive” throughout.
Consider `CCCCCC1=C(C)CCC1=O`, for which the “odorant receptor agonist call” value in assay [1], in assay [2], in [3], in assay [5], in assay [6] and in assay [7] was “inactive” in each case. Moreover, the “odorant receptor agonist call” value in [8], in assay [9] and in assay [10] was “inactive” throughout. Further, the “odorant receptor agonist call” value in [4] was “active”.
Turning to `CCCCCCCCO`, the “odorant receptor agonist call” value in assay [1], in [2], in [3], in assay [4], in assay [5] and in assay [11] was “inactive” throughout. In addition, the “odorant receptor agonist call” value in [12], in assay [6], in assay [7], in assay [8], in [9] and in [10] was “inactive” in each case.
Take `CCCCCCCO`: the “odorant receptor agonist call” value in assay [1], in assay [2], in [3], in assay [4], in [5] and in [11] was “inactive” in each case. Also, the “odorant receptor agonist call” value in [12], in assay [6], in assay [7], in assay [8], in assay [9] and in [10] was “inactive” in each case.
For the compound `CCCCCCCCCS`, the “odorant receptor agonist call” value in assay [1], in assay [2], in [3], in [4], in [5] and in assay [6] was “inactive” each time. For the same compound, the “odorant receptor agonist call” value in assay [7], in [8], in assay [9] and in [10] was “inactive” each time.

The record behind these values is the M2OR odorant receptor database.
